# Assay results as given in BindingDB's records for doi:10.1021/jm00019a014 (University of Ghent, 1995).
# Assays:
# [1] = target: glycosomal glyceraldehyde-3-phosphate dehydrogenase (GAPDH); assay: Inhibition of glyceraldehyde-3-phosphate dehydrogenase in Trypanosoma brucei
# Method in brief: (§1)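 Enzyme sources: human erythrocyte GAPDH, glycosomal GAPDH from T. brucei, and glycosomal GAPDH from L. mexicana. IC50 is the inhibitor concentration at which 50% of enzyme activity remains. Poorly soluble compounds were not tested above their solubility limit, and the remaining activity at that level was recorded instead.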
# [2] = target: glyceraldehyde-3-phosphate dehydrogenase (glycosomal GAPDH per title); assay: TInhibition of glyceraldehyde-3-phosphate dehydrogenase in Leishmania mexicana; method in brief: as §1
IC50 [1],IC50 [2],SMILES
> 10 mM,> 10 mM,Nc1ncnc2c1ncn2C1OC(CO)C(O)C1NCc1ccccc1 (stereo unspecified) [5-(6-Amino-purin-9-yl)-4-benzylamino-2-hydroxymethyl-tetrahydro-furan-3-ol]
> 10 mM,> 10 mM,COc1cccc(C(=O)NC2C(O)C(CO)OC2n2cnc3c(N)nc(C)nc32)c1 (stereo unspecified) [N-[2-(6-Amino-2-methyl-purin-9-yl)-4-hydroxy-5-hydroxymethyl-tetrahydro-furan-3-yl]-3-methoxy-benzamide]
> 10 mM,> 10 mM,CC(C)COC(=O)NC1C(O)C(CO)OC1n1cnc2c(N)ncnc21 (stereo unspecified) [[2-(6-Amino-purin-9-yl)-4-hydroxy-5-hydroxymethyl-tetrahydro-furan-3-yl]-carbamic acid isobutyl ester]
